ChEMBL document CHEMBL3351588, “Design, synthesis and biological evaluation of N-alkyl or aryl substituted isoindigo derivatives as potential dual cyclin-dependent kinase 2 (CDK2)/glycogen synthase kinase 3β (GSK-3β) phosphorylation inhibitors” (Eur J Med Chem, 2014)
Active and inactive are the calls of the source. The rule behind the calls is not given here.

Assays:
K562 [1] = assay: Induction of apoptosis in human K562 cells assessed as viable cells level at 5 uM after 24 hrs by Annexin V-FITC/propidium iodide staining based flow cytometry (reference value: 97.64%); type: functional
Outline: (§1)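 K562 cells exposed for 24 h or 48 h to 0, 5.0, 10.0, 15.0, 20.0 or 30.0 µM; vehicle DMSO 0.5% v/v. Cells stained with FITC-Annexin V, then counterstained with PI, and analysed by FACScan flow cytometry. Quadrants: Annexin V−/PI− viable; Annexin V+/PI− early apoptotic; Annexin V+/PI+ late apoptotic/necrotic.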

K562 [2] = assay: Induction of apoptosis in human K562 cells assessed as late apoptotic cells level at 30 uM after 48 hrs by Annexin V-FITC/propidium iodide staining based flow cytometry (reference value: 0.54%); type: functional; outline: as §1
K562 [3] = assay: Induction of cell morphological changes in human K562 cells assessed as nuclear fragmentation at 5 to 30 uM after 24 hrs by Hoechst 33342/propidium iodide staining based inverted fluorescence microscopy; type: functional
Outline: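 Cells treated for 24 h with 5.0–30.0 μM or with 0.5% DMSO, then collected and washed with PBS. Stained with Hoechst 33342 (5.0 μg/mL, 10 min, 37 °C), then with PI (10.0 μg/mL, 10 min, room temperature, dark). Nuclei scored by fluorescence microscopy as condensed/bright, fragmented, or PI-positive.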

K562 [4] = assay: Induction of apoptosis in human K562 cells assessed as necrotic cells level at 5 uM after 24 hrs by Annexin V-FITC/propidium iodide staining based flow cytometry (reference value: 0.0%); type: functional; outline: as §1
K562 [5] = assay: Induction of apoptosis in human K562 cells assessed as viable cells level at 10 uM after 24 hrs by Annexin V-FITC/propidium iodide staining based flow cytometry (reference value: 97.64%); type: functional; outline: as §1
K562 [6] = assay: Induction of apoptosis in human K562 cells assessed as early apoptotic cells level at 10 uM after 48 hrs by Annexin V-FITC/propidium iodide staining based flow cytometry (reference value: 0.24%); type: functional; outline: as §1
K562 [7] = assay: Induction of apoptosis in human K562 cells assessed as viable cells level at 15 uM after 24 hrs by Annexin V-FITC/propidium iodide staining based flow cytometry (reference value: 97.64%); type: functional; outline: as §1
K562 [8] = assay: Cytotoxicity against human K562 cells after 48 hrs by SRB assay; type: functional, cell-based; details: K562, 48 h
Outline: (§2)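 Cells seeded at 5 × 10³ per well and allowed to attach for 12 h, then exposed to a range of drug concentrations in their own medium for 48 h. Fixed with ice-cold TCA for 1 h at 4 °C, washed, then stained with 0.4% SRB for 30 min at room temperature. IC50 is the mean of three independent experiments.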

K562 [9] = assay: Induction of necrosis in human K562 cells after 48 hrs by Annexin V-FITC/propidium iodide staining based flow cytometry; type: functional, cell-based
K562 [10] = assay: Induction of apoptosis in human K562 cells assessed as necrotic cells level at 20 uM after 48 hrs by Annexin V-FITC/propidium iodide staining based flow cytometry (reference value: 0.01%); type: functional; outline: as §1
K562 [11] = assay: Induction of apoptosis in human K562 cells assessed as late apoptotic cells level at 5 uM after 24 hrs by Annexin V-FITC/propidium iodide staining based flow cytometry (reference value: 0.79%); type: functional; outline: as §1
K562 [12] = assay: Induction of apoptosis in human K562 cells assessed as early apoptotic cells level at 30 uM after 48 hrs by Annexin V-FITC/propidium iodide staining based flow cytometry (reference value: 0.24%); type: functional; outline: as §1
K562 [13] = assay: Induction of apoptosis in human K562 cells assessed as late apoptotic cells level at 15 uM after 48 hrs by Annexin V-FITC/propidium iodide staining based flow cytometry (reference value: 0.54%); type: functional; outline: as §1
K562 [14] = assay: Induction of apoptosis in human K562 cells assessed as viable cells level at 15 uM after 48 hrs by Annexin V-FITC/propidium iodide staining based flow cytometry (reference value: 99.21%); type: functional; outline: as §1
K562 [15] = assay: Induction of cell cycle arrest in human K562 cells assessed as accumulation at G0/G1 phase at 30 uM after 24 hrs by propidium iodide staining based flow cytometry (reference value: 36.14%); type: functional
K562 [16] = assay: Induction of apoptosis in human K562 cells assessed as early apoptotic cells level at 10 uM after 24 hrs by Annexin V-FITC/propidium iodide staining based flow cytometry (reference value: […]); type: functional
K562 [17] = assay: Induction of cell cycle arrest in human K562 cells assessed as accumulation at S phase after 24 hrs by propidium iodide staining based flow cytometry; type: functional
K562 [18] = assay: Induction of apoptosis in human K562 cells assessed as early apoptotic cells level at 30 uM after 24 hrs by Annexin V-FITC/propidium iodide staining based flow cytometry (reference value: […]); type: functional
K562 [19] = assay: Induction of apoptosis in human K562 cells assessed as necrotic cells level at 15 uM after 24 hrs by Annexin V-FITC/propidium iodide staining based flow cytometry (reference value: 0.0%); type: functional; outline: as §1
K562 [20] = assay: Induction of apoptosis in human K562 cells assessed as late apoptotic cells level at 15 uM after 24 hrs by Annexin V-FITC/propidium iodide staining based flow cytometry (reference value: 0.79%); type: functional; outline: as §1
[21] = Cytotoxicity against human HCT116 cells after 48 hrs by SRB assay; type: functional, cell-based; details: HCT-116, 48 h; outline: as §2
K562 [22] = assay: Reduction in c-myc protein expression in human K562 cells at 5 to 30 uM after 24 hrs by Western blotting method; type: functional, cell-based
K562 [23] = assay: Induction of apoptosis in human K562 cells assessed as late apoptotic cells level at 20 uM after 48 hrs by Annexin V-FITC/propidium iodide staining based flow cytometry (reference value: 0.54%); type: functional; outline: as §1
K562 [24] = assay: Induction of apoptosis in human K562 cells assessed as necrotic cells level at 30 uM after 24 hrs by Annexin V-FITC/propidium iodide staining based flow cytometry (reference value: 0.0%); type: functional; outline: as §1
K562 [25] = assay: Induction of cell cycle arrest in human K562 cells assessed as accumulation at G2/M phase at 5 uM after 24 hrs by propidium iodide staining based flow cytometry (reference value: 18.96%); type: functional
L1210 = assay: Cytotoxicity against mouse L1210 cells after 48 hrs by SRB assay; type: functional, cell-based; details: L1210, 48 h; outline: as §2
K562 [26] = assay: Induction of apoptosis in human K562 cells assessed as necrotic cells level at 10 uM after 24 hrs by Annexin V-FITC/propidium iodide staining based flow cytometry (reference value: 0.0%); type: functional; outline: as §1
K562 [27] = assay: Increase in GSK3beta protein expression in human K562 cells at 5 to 30 uM after 24 hrs by Western blotting method; type: functional, cell-based
Outline: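 K562 cells treated for 24 h; negative control DMSO 0.5% v/v, meisoindigo positive control. Lysates separated on 10% SDS-PAGE and transferred to nitrocellulose. Blocked with 5% milk in PBS-0.1% Tween-20, then probed for GSK-3β and p-GSK-3β (Ser9) for 2 h at room temperature, with β-actin as loading control. Detected with IRDye secondaries by infrared imaging and quantified by band gray value; p<0.05 versus DMSO.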

K562 [28] = assay: Induction of apoptosis in human K562 cells assessed as early apoptotic cells level at 15 uM after 48 hrs by Annexin V-FITC/propidium iodide staining based flow cytometry (reference value: 0.24%); type: functional; outline: as §1
K562 [29] = assay: Reduction in CDK2 protein expression in human K562 cells at 5 to 30 uM after 24 hrs by Western blotting method; type: functional, cell-based

In the case of `COc1ccc(N2C(=O)/C(=C3/C(=O)Nc4ccccc43)c3ccccc32)cc1`, the Activity (K562 [1]) is reported as 96.21%, the Activity (K562 [2]) is reported as 42.09% and the Activity (K562 [3]) is reported as “Active”. It also gave an Activity (K562 [4]) of 0%, an Activity (K562 [5]) of 93.14% and an Activity (K562 [6]) of 1.68%. The Activity (K562 [7]) was 90.17%, the IC50 (K562 [8]) was 7.8 µM and the Activity (K562 [9]) was “Dose-dependent effect”. The Activity (K562 [10]) was 0.51%, the Activity (K562 [11]) was 1.54% and the Activity (K562 [12]) was 19.3%. The Activity (K562 [13]) was 2.2%, the Activity (K562 [14]) was 95.68% and the Activity (K562 [15]) was 25.43%. The Activity (K562 [16]) was 4.4%, the Activity (K562 [17]) was “Dose-dependent effect” and the Activity (K562 [18]) was 23%. The Activity (K562 [19]) was 0.01%, the Activity (K562 [20]) was 4.48% and the IC50 [21] was > 200 µM. The inhibition (K562 [22]) was “Dose-dependent effect”, the Activity (K562 [23]) was 11.56% and the Activity (K562 [24]) was 0%. It also gave an Activity (K562 [25]) of 16.81%, an IC50 (L1210) of 102 µM and an Activity (K562 [26]) of 0.01%. For the same molecule, the Activity (K562 [27]) was “Dose-dependent effect”, the Activity (K562 [28]) was 2.1% and the inhibition (K562 [29]) was “Dose-dependent effect”.
